# Published values from different studies.
# Lines come from different studies, so protocols differ.
# Target: Calcium/calmodulin-dependent protein kinase type 1G (CAMK1G, Homo sapiens, UniProt Q96NX5)
SMILES,assay,setting,endpoint,value
N#CCCc1ccc2c(c1)-c1[nH]c3ccc([N+](=O)[O-])cc3c1CC(=O)N2,cell-free assay,0.5 µM,remaining signal,103%
CO[C@@H](C)c1c(Nc2ccc([C@@H](N(C)C(=O)C3CCS(=O)(=O)CC3)C(F)(F)F)cc2)cnc2cc(Cl)nn12,"cell-free assay, competition with immobilised ligand",1 µM,remaining binding,100%
COc1cc2c(Nc3ccc(Br)cc3F)ncnc2cc1OCC1CCN(C)CC1,cell-free assay,0.5 µM,remaining signal,101%
O=C(NCCCC1CCCCC1)c1ccc(CNC(=O)c2cnn(-c3ccccc3)c2C(F)(F)F)cc1,"cell-free assay, competition with immobilised ligand",0.1 µM,remaining binding,100%
Cc1ccc(C(=O)Nc2ccc(CN3CCN(C)CC3)c(C(F)(F)F)c2)cc1C#Cc1cnc2cccnn12,cell-free assay,23.5 nM,remaining signal,95%
O=C1NC(c2ccccn2)Sc2ccccc21 (stereo not drawn),"cell-free assay, competition with immobilised ligand",1 µM,remaining binding,100%
CN1CC(Oc2cnc(C#N)cc2-c2ccn3nc(NC(=O)C4CC4)cc3c2)C1,"enzyme activity, inhibitor",1 µM,inhibition,-1%
Cc1cc(NC(=O)c2cccc3cc(-c4cccc5[nH]nc(N)c45)ccc23)ccc1F,"enzyme activity, inhibitor",0.1 µM,activity vs control,102%
Nc1ncnc2occ(-c3ccc(NC(=O)Nc4cc(C(F)(F)F)ccc4F)cc3)c12,cell-free assay,20 µM,remaining signal,41%
O=C(Nc1cnn(-c2csc(C(=O)NC3COC3)c2)c1)Nc1ccccc1Cl,"enzyme activity, inhibitor",5 µM,remaining activity,94.2%
CC(C)(O)[C@H]1CC[C@H](Nc2ccc3ncc(-c4cccc(C(F)(F)F)c4)n3n2)CC1,"enzyme activity, inhibitor",1 µM,remaining activity,81.6%
COc1cc(Cl)c(C(=O)N[C@@H](CN[C@H]2CC[C@@H](N)CC2)Cc2ccc(C#N)cc2)cc1-c1ccc(CN[C@H](C)c2ccc(C)cc2)o1,"enzyme activity, inhibitor",1 µM,remaining activity,99%
c1ccc(N2CCN(Cc3nc4ccccc4[nH]3)CC2)nc1,"cell-free assay, competition with immobilised ligand",1 µM,remaining binding,100%
O=C1Nc2ccc(Cl)cc2C1=Cc1cc(Cl)c(O)c(Cl)c1,cell-free assay,0.5 µM,remaining signal,96.6%
Cc1sc(C(=O)NC2COC2)cc1-n1cc(NC(=O)Nc2c(F)cccc2Cl)cn1,"enzyme activity, inhibitor",10 µM,remaining activity,93.1%
